In ChEMBL document CHEMBL1156637, “Bioactive 5alpha-pregnane-type steroidal alkaloids from Sarcococca hookeriana” (J Nat Prod, 2008):
pIC50: −log10 of the molar value. In brackets after ≈: the same amount, converted by molar mass. Activity calls are given as the source filed them. No cut-off for these calls is given here.

Key:
Bacillus subtilis [1] = experiment: Antibacterial activity against Bacillus subtilis by agar well diffusion method; type: functional
Bacillus subtilis [2] = experiment: Antibacterial activity against Bacillus subtilis assessed as zone of inhibition at 1.0 mg/mL by agar well diffusion method; type: functional; conditions: read-out: IZ
Outline: (§1)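 Agar well diffusion with pure compounds loaded into wells at 1.0 mg/mL. Zone of inhibition read in mm. Ampicillin is the reference for Gram-positive strains and gentamicin for Gram-negative strains.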

Leishmania major = experiment: Antileishmanial activity against Leishmania major; type: functional, organism-based
Pseudomonas [3] = experiment: Antibacterial activity against Pseudomonas pallida by agar well diffusion method; type: functional
Enterococcus faecalis [4] = experiment: Antibacterial activity against Streptococcus faecalis assessed as zone of inhibition at 1.0 mg/mL by agar well diffusion method; type: functional; conditions: for zone of inhibition at 1000 µg/mL: read-out: IZ; outline: as §1
Micrococcus luteus [5] = experiment: Antibacterial activity against Micrococcus luteus assessed as zone of inhibition at 1.0 mg/mL by agar well diffusion method; type: functional; conditions: for zone of inhibition at 1000 µg/mL: read-out: IZ; outline: as §1
Pseudomonas [6] = experiment: Antibacterial activity against Pseudomonas pallida assessed as zone of inhibition at 1.0 mg/mL by agar well diffusion method; type: functional; conditions: for zone of inhibition at 1000 µg/mL: read-out: IZ; outline: as §1
Cholinesterase = Cholinesterase (Homo sapiens, UniProt P06276); experiment: Inhibition of butyrylcholinesterase
Chain of Cholinesterase (P06276 whole entry): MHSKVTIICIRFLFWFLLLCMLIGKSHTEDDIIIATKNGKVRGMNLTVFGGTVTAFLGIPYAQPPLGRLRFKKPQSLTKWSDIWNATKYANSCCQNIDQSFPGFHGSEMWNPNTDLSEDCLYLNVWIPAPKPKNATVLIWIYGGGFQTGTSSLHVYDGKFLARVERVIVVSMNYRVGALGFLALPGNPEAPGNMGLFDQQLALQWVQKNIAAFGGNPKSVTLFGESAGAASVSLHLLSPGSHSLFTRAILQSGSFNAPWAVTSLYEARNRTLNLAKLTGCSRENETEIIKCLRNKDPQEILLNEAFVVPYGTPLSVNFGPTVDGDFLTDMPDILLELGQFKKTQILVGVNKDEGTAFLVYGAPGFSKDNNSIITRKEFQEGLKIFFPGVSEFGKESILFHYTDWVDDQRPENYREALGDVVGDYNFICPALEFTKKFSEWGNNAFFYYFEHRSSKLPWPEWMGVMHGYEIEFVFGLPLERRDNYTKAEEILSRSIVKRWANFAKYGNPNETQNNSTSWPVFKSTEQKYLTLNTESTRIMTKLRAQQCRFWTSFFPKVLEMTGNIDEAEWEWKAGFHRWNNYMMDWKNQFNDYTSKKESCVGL
Outline: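 In vitro enzyme inhibition assay, reported as IC50 with the standard error of the mean from five assays.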

Acetylcholinesterase = Acetylcholinesterase (Homo sapiens, UniProt P22303); experiment: Inhibition of acetylcholinesterase
Chain of Acetylcholinesterase (P22303 whole entry, the tested form may be a part): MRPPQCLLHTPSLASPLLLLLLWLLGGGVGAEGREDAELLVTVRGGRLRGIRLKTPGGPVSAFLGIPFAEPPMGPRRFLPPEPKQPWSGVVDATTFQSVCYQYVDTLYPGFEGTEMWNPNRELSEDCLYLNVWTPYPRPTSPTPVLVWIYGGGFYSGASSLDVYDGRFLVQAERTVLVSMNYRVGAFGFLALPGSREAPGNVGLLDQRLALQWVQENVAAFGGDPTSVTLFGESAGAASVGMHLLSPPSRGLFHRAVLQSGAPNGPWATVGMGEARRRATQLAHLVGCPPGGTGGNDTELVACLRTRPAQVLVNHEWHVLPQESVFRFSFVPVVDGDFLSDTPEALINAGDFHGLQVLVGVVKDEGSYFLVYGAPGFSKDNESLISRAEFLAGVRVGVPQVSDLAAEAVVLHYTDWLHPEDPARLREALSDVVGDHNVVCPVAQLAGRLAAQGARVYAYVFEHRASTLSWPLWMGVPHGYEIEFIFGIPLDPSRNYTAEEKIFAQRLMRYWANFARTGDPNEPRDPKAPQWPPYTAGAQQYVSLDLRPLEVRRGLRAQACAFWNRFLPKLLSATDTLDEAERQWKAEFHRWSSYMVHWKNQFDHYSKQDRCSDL

Micrococcus luteus [7] = experiment: Antibacterial activity against Micrococcus luteus by agar well diffusion method; type: functional
Enterococcus faecalis [8] = experiment: Antibacterial activity against Streptococcus faecalis assessed as zone of inhibition at 0.25 mg/mL by agar well diffusion method; type: functional; conditions: read-out: IZ
Outline: (§2)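 Reference antibiotic (ampicillin for these Gram-positive strains) tested by agar well diffusion at 0.25 mg/mL. Inhibition zone diameter recorded in mm.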

Micrococcus luteus [9] = experiment: Antibacterial activity against Micrococcus luteus assessed as zone of inhibition at 0.25 mg/mL by agar well diffusion method; type: functional; conditions: read-out: IZ; outline: as §2
Bacillus subtilis [10] = experiment: Antibacterial activity against Bacillus subtilis assessed as zone of inhibition at 0.25 mg/mL by agar well diffusion method; type: functional; conditions: read-out: IZ; outline: as §2

Structure (SMILES) | MIC (Bacillus subtilis [1]) [µM] | zone of inhibition at 1000 µg/mL (Bacillus subtilis [2]) [mm] | pIC50 (Leishmania major) | MIC (Pseudomonas [3]) [µM] | zone of inhibition at 1000 µg/mL (Enterococcus faecalis [4]) [mm] | Activity (Micrococcus luteus [5]) | zone of inhibition at 1000 µg/mL (Pseudomonas [6]) [mm] | pIC50 (Cholinesterase) | Activity (Enterococcus faecalis [4]) | pIC50 (Acetylcholinesterase) | Activity (Pseudomonas [6]) | MIC (Micrococcus luteus [7]) [µM] | zone of inhibition at 1000 µg/mL (Micrococcus luteus [5]) [mm] | zone of inhibition at 250 µg/mL (Enterococcus faecalis [8]) [mm] | zone of inhibition at 250 µg/mL (Micrococcus luteus [9]) [mm] | zone of inhibition at 250 µg/mL (Bacillus subtilis [10]) [mm]
CN[C@@H](C)[C@H]1CC[C@H]2[C@@H]3CC[C@H]4[C@@H](OC(C)=O)[C@@H](NC(=O)C=C(C)C)CC[C@]4(C)[C@H]3CC[C@]12C [VAGENINE A] | 64.3 (≈ 30.4 µg/mL) | 17 | 5.48 | 64.3 (≈ 30.4 µg/mL) | 10 | inactive | 13.5 |  |  |  |  |  |  |  |  | 
CN[C@@H](C)[C@H]1CC[C@H]2[C@@H]3CC=C4C(=O)[C@@H](NC(=O)C=C(C)C)CC[C@]4(C)[C@H]3CC[C@]12C | 568 (≈ 242 µg/mL) | 9 |  |  |  | inactive |  | 6.22 | inactive | 5.00 | inactive |  |  |  |  | 
C[C@@H]([C@H]1CC[C@H]2[C@@H]3CC[C@H]4C(=O)C(NC=O)=CC[C@]4(C)[C@H]3CC[C@]12C)N(C)C [HOOKERIANAMIDE H] | 324 (≈ 125 µg/mL) | 11.5 | 4.65 |  |  |  |  |  | inactive |  | inactive | 324 (≈ 125 µg/mL) | 11 |  |  | 
C/C=C(\C)C(=O)N[C@H]1CC[C@]2(C)[C@H]3CC[C@]4(C)[C@@H]([C@H](C)NC)CC[C@H]4[C@@H]3CC[C@H]2[C@H]1OC(C)=O [SARCOVAGINE C] | 64.3 (≈ 30.4 µg/mL) | 20 | 5.82 | 32.1 (≈ 15.2 µg/mL) | 12 |  | 17.5 | 6.40 |  | 5.09 |  | 64.3 (≈ 30.4 µg/mL) | 13.5 |  |  | 
C/C=C(\C)C(=O)NC1=CC[C@@]2(C)C(=CC[C@H]3[C@@H]4CC[C@H]([C@H](C)NC)[C@@]4(C)CC[C@@H]32)C1=O | 35.6 (≈ 15.1 µg/mL) | 20 | 4.67 | 35.6 (≈ 15.1 µg/mL) | 10 |  | 16.5 |  |  |  |  | 143 (≈ 60.6 µg/mL) | 12.5 |  |  | 
CC1(C)S[C@@H]2[C@H](NC(=O)[C@H](N)c3ccccc3)C(=O)N2[C@H]1C(=O)O [AMPICILLIN] | 89.7 (≈ 31.3 µg/mL) |  |  |  |  |  |  |  |  |  |  | 5.6 (≈ 1.96 µg/mL) |  | 25 | 26 | 29
C[C@@H]([C@H]1CC[C@H]2[C@@H]3CC[C@H]4C[C@@H](N(C)C)CC[C@]4(C)[C@H]3CC[C@]12C)N(C)C | 83.5 (≈ 31.3 µg/mL) | 19 |  | 167 (≈ 62.6 µg/mL) | 8 |  | 14.5 | 5.80 |  | 4.66 |  | 167 (≈ 62.6 µg/mL) | 11 |  |  | 
C[C@@H]1[C@H](O)[C@@H](C)/C=C/C=C/C=C/C=C/C=C/C=C/C=C/[C@H](O[C@@H]2O[C@H](C)[C@@H](O)[C@H](N)[C@@H]2O)C[C@@H]2O[C@](O)(C[C@@H](O)C[C@@H](O)[C@H](O)CC[C@@H](O)C[C@@H](O)CC(=O)O[C@H]1C)C[C@H](O)[C@H]2C(=O)O [AMPHOTERICIN B] |  |  | 6.30 |  |  |  |  |  |  |  |  |  |  |  |  | 
CN[C@@H](C)[C@H]1CC[C@H]2[C@@H]3CC[C@H]4C[C@@H](N(C)C(=O)c5ccccc5)CC[C@]4(C)[C@H]3CC[C@]12C [HOOKERIANAMIDE I] | 69.4 (≈ 31.3 µg/mL) | 17.5 | 5.06 | 69.4 (≈ 31.3 µg/mL) | 8 |  | 18.5 |  |  |  |  | 34.7 (≈ 15.6 µg/mL) | 18 |  |  | 
C[C@@H]([C@H]1CC[C@H]2[C@@H]3CC[C@H]4C[C@@H](N)CC[C@]4(C)[C@H]3CC[C@]12C)N(C)C [CHONEMORPHINE] | 90.3 (≈ 31.3 µg/mL) | 16.5 |  | 181 (≈ 62.6 µg/mL) | 10 |  | 14 | 6.30 |  | 4.55 |  | 90.3 (≈ 31.3 µg/mL) | 11.5 |  |  | 
CC(C)=CC(=O)N[C@H]1CC[C@@]2(C)[C@@H](CC[C@@H]3[C@@H]2CC[C@]2(C)C([C@H](C)N(C)C)=CC[C@@H]32)[C@H]1O [HOOKERIANAMIDE J] | 141 (≈ 62.6 µg/mL) | 15 | 4.95 | 70.7 (≈ 31.3 µg/mL) |  | inactive | 12 | 6.10 | inactive | 4.31 |  |  |  |  |  | 
C[C@@H]([C@H]1CC=C2[C@@H]3CCC4=C[C@@H](N(C)C)CC[C@]4(C)[C@H]3CC[C@@]21C)N(C)C [HOOKERIANAMIDE K] | 338 (≈ 125 µg/mL) | 13 | 5.17 | 169 (≈ 62.6 µg/mL) | 10 |  | 10.5 | 5.40 |  | 4.62 |  | 651 (≈ 241 µg/mL) | 9.5 |  |  | 
N=C(N)c1ccc(OCCCCCOc2ccc(C(=N)N)cc2)cc1 [PENTAMIDINE] |  |  | 5.12 |  |  |  |  |  |  |  |  |  |  |  |  | 
